OX1R antag-1: blocks the human orexin 1 receptor; O43613; CHO/OX1R cells, Fluo-8 calcium fluorescence, orexin A; inhibition, % at 5 µM; 0.43% of 330,000 active;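 active = inhibition above its plate's threshold, mean inhibition of all tested compounds on the plate plus 3 SD, cut at about 37% in these data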;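 also: 0% = orexin A challenge wells and 100% = SB-334867-A antagonist wells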
TAAR1 antagonist: antagonists of human TAAR1; Q96RJ0; CHO RD-HGA16 TAAR1, Fluo-8 calcium fluorescence, antagonist; inhibition, % at 3 µM; 1.5% of 360,000 active; AID 624466;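 active = inhibition above a per-plate cutoff, the mean inhibition of test compounds on that plate plus 3 SD, cut at about 49% in these data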;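 also: 0% = DMSO plus EC80 beta-PEA response and 100% = DMSO alone without agonist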
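Material: CHO RD-HGA16 cells bearing hTAAR1; compound dosing: one-point dosing, 3 µM nominal final; schedule: dye loading 75 min at 37 °C, then 30 min room temperature; measured by: calcium fluorescence with Fluo-8; control set: vehicle and agonist controls; replication: n of 1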
TAAR1 ag: human TAAR1 agonism; 0.99% of 360,000 active; CHO RD-HGA16 TAAR1, Fluo-8 calcium fluorescence; vehicle wells 0%, saturating PEA agonist 100%; AID 624467; activation, % at 3 µM; Q96RJ0;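 active = activation above the mean activation of all test compounds in the run plus 3 SD, cut at about 38% in these data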
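Assay system – CHO-derived RD-HGA16 cells with stable Gα16 and human TAAR1 · Compound dosing – one-point dosing at 3 µM (nominal) · Incubation – 17-24 h seeding, 75 min 37 °C dye, 30 min RT · Measured by – kinetic Fluo-8 calcium fluorescence · Control set – DMSO vehicle as 0%, PEA at EC100 as 100% · Repeats – single well for each compound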
CHO parental Ca: signal in parental CHO cells, OX1R antagonist counter-screen. inhibition, % at 5.6 µM. parental CHO-K1, ATP-induced calcium, Fluo-8 fluorescence. 0.63% of 330,000 active;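 active = inhibition above that plate's mean sample inhibition plus 3 SD, cut at about 26% in these data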;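 also: 0% = ATP-challenged DMSO wells and 100% = DMSO wells without ATP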
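Assay system – parental CHO cells · Reagent – ATP stimulus · Detection – intracellular calcium via Fluo-8 no-wash fluorescent dye · Evaluation – percent inhibition of ATP-evoked calcium rise, normalized to controls · Controls – ATP wells versus no-ATP DMSO wells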
GPR7 antag: human neuropeptides B/W receptor 1 antagonism; P48145; GPR7-expressing cells, fluorescence antagonist assay; inhibition, % at 4.4 µM; 1.1% of 290,000 active; in the data active = inhibition above about 16%, passing the limit was not always enough;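 also: cells stimulated with the agonist NPW; 0% = agonist with vehicle and 100% = vehicle without agonist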
Target sequence (P48145 whole entry, looked up): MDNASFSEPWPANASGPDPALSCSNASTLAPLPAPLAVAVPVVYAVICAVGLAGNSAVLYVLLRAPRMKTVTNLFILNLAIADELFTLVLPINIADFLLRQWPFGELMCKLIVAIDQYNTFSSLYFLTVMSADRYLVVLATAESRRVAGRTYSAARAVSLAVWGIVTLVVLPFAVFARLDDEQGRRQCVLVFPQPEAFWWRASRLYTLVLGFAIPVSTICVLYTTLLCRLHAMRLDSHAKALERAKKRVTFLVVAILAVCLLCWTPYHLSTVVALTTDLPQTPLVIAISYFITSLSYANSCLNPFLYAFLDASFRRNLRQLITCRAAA
OX1R antag-2: antagonists of human orexin 1 receptor (OX1R) | inhibition, % at 6.6 µM | OX1R-expressing cells, FRET antagonist read-out | AID 485270 | 1.8% of 330,000 active | O43613; in the data active = inhibition mostly above about 38%, no sharp cut-off; inactive = mostly below about 40%;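 also: 0% = agonist challenge alone and 100% = reference antagonist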
* hit, by the source's call. An excerpt weighted towards active compounds, which were near 4.6% of everything screened.

Screening O=C(NCc1cccnc1)C(=O)N/N=C/c1ccc([N+](=O)[O-])cc1 returned OX1R antag-1 -29, TAAR1 antagonist -17, TAAR1 ag 9, CHO parental Ca -4, GPR7 antag -7 and OX1R antag-2 59*.
CCOC(=O)C1CCCN(C(=O)CSCc2ccccc2)C1 (stereo unspecified) was read as OX1R antag-1 -17, TAAR1 antagonist 2, TAAR1 ag 5, CHO parental Ca -23, GPR7 antag -4 and OX1R antag-2 10.
CCCCNC(=O)c1cc2nc3c(c(C(F)(F)F)n2n1)CCc1ccccc1-3 was read as OX1R antag-1 -3, TAAR1 antagonist 19, TAAR1 ag 5, CHO parental Ca 2, GPR7 antag 0 and OX1R antag-2 18.
`O=C(COC(=O)C1CC2CCCC(C1)C2=O)NNC(=O)c1ccc([N+](=O)[O-])cc1` (stereo unspecified) gave OX1R antag-1 -15, TAAR1 antagonist -16, TAAR1 ag 0, CHO parental Ca 0 and OX1R antag-2 69*.
`O=C(CC1S/C(=N/N=C/c2c[nH]c3ccc(OCc4ccccc4)cc23)NC1=O)Nc1ccccc1` (stereo unspecified) gave OX1R antag-1 -10, TAAR1 antagonist -1, TAAR1 ag 6, CHO parental Ca 7, GPR7 antag -16 and OX1R antag-2 -2.
`CCC(C(=O)NC1CCCC1)n1c(-c2ccncc2)nc2ccccc21` (stereo unspecified) gave TAAR1 antagonist -23 and TAAR1 ag 1.
For CCCNc1[nH]c(=O)n(C)c(=O)c1N=O the results were OX1R antag-1 -21, TAAR1 antagonist 6, TAAR1 ag 7, CHO parental Ca -3, GPR7 antag -3 and OX1R antag-2 69*.
`O=C(Nc1ccccc1)c1ccccc1NS(=O)(=O)c1ccc(Cl)s1` gave OX1R antag-1 9, TAAR1 antagonist 2, TAAR1 ag 2, CHO parental Ca 28*, GPR7 antag 16 and OX1R antag-2 65*.
Screening O=C(CCCCCn1c(=S)[nH]c2ccc(Br)cc2c1=O)NCC1CCCO1 (stereo unspecified) returned OX1R antag-1 -24, TAAR1 antagonist 38, TAAR1 ag 12, CHO parental Ca -17, GPR7 antag -2 and OX1R antag-2 14.
For O=C(Nc1ccc(N2CCN(c3ccc(C(F)(F)F)cn3)CC2)nc1)c1cccs1 the results were OX1R antag-1 15, TAAR1 antagonist -23, TAAR1 ag 3, CHO parental Ca -8, GPR7 antag -18 and OX1R antag-2 6.
`NC(c1csc(Nc2nncc3ccccc23)n1)c1ccccc1Cl` (stereo unspecified) gave TAAR1 antagonist 40 and TAAR1 ag 50*.
For CC(C)OC(=O)CSc1nnc(-c2ccc(Cl)cc2Cl)o1 the results were OX1R antag-1 -21, TAAR1 antagonist -7, TAAR1 ag 4, CHO parental Ca -14, GPR7 antag -10 and OX1R antag-2 16.
COc1ccc(C(CNC(=O)c2ccc(-c3ccccc3Cl)o2)N2CCCC2)cc1 (stereo unspecified) was read as TAAR1 antagonist -11 and TAAR1 ag 42*.
For c1ccc(CCN2CCN(c3ncnc4c3cnn4-c3ccccc3)CC2)cc1 the results were OX1R antag-1 -21, TAAR1 antagonist 32, TAAR1 ag 41*, CHO parental Ca -16, GPR7 antag -14 and OX1R antag-2 12.
`COc1ccc(C(=O)NC(=S)NNC(=O)c2ccc(NC(C)=O)cc2)cc1Br` gave OX1R antag-1 -33, TAAR1 antagonist -7, TAAR1 ag 10, CHO parental Ca -23, GPR7 antag -1 and OX1R antag-2 11.
For CN(N=Cc1ccc([N+](=O)[O-])cc1)c1ccccn1 the results were TAAR1 antagonist -6 and TAAR1 ag -2.
`CCOC(=O)C1(Cc2ccccc2)CCN(Cc2cn(CC(=O)OC)c3ccccc23)CC1` gave OX1R antag-1 -25, TAAR1 antagonist 2, TAAR1 ag 4, CHO parental Ca -3, GPR7 antag 32* and OX1R antag-2 7.
For Cc1ccc(-c2[nH]nc(N)c2N=Nc2cccc(Cl)c2C)cc1 the results were TAAR1 antagonist 1, TAAR1 ag 27 and GPR7 antag 8.
Screening Cc1cc(C(=O)COC(=O)c2ccncc2)c(C)n1CCc1ccc(F)cc1 returned OX1R antag-1 -12, TAAR1 antagonist 10, TAAR1 ag 48*, CHO parental Ca 4, GPR7 antag 4 and OX1R antag-2 -1.

From PubChem
